Test results from ChEMBL document CHEMBL1123437, “Isozyme-specific enzyme inhibitors. 12. C- and N-methylmethionines as substrates and inhibitors of methionine adenosyltransferases of normal and hepatoma rat tissues” (J Med Chem, 1986).

Assays:
[1] = biological target: S-adenosylmethionine synthetase (MAT 1 and MAT 2) (Rattus norvegicus, UniProt P13444+P18298); assay: Competitive inhibitory activity against methionine adenosyltransferase; assay type: protein assay
In short: (§1)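 Rat kidney M-2 or Novikoff hepatoma M-T MAT, partially purified. Run at 37 °C, pH 8.2 (Tris, KCl, MgCl2, DTT) with 2 mM MgATP. [14C]Met at five or six levels spanning (0.5–4)×KM, with two inhibitor levels (1–3 mM) and no-inhibitor controls. 10 min, HClO4 stop, phosphocellulose disc counting. Ki from replots of double-reciprocal slopes vs inhibitor concentration.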

[2] = biological target: S-adenosylmethionine synthase isoform type-2 (Rattus norvegicus, UniProt P18298); assay: Competitive inhibitory activity against Methionine adenosyltransferase II; in short: as §1
S-adenosylmethionine synthase isoform type-2, sequence (P18298 whole entry, canonical isoform): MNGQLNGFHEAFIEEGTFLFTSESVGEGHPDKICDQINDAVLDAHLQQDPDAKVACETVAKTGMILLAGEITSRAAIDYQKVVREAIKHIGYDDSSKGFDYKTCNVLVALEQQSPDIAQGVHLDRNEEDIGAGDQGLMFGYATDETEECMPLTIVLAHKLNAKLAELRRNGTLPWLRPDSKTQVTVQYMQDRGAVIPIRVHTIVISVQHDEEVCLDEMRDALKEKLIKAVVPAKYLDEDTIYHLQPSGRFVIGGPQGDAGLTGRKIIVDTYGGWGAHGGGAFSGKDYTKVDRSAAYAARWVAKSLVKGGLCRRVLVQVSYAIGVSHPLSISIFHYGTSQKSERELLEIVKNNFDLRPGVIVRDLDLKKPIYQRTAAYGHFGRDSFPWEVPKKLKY

Ki [1] [µM]	Ki [2] [µM]	SMILES
500	500	CSCC(C)C(N)C(=O)O (centres undefined)
3200	2400	CSC(C)C[C@@H](N)C(=O)O (some centres undefined)
